Calls of active or inactive are those of the source. The calls are words filed in the database; no cut-off is given here.
Tests used:
Mus musculus [1] = experiment: Anti-diabetic activity in ICR mouse assessed as inhibition of DPP4 in plasma at 3 mg/kg, po administered as single dose using Gly-Pro-AMC as substrate and measured after 7 days post dose by fluorometric assay relative to control; assay type: functional
Summary of the method: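 Male ICR mice (n = 10/group), fasted 2 h, given single oral doses of 0.03–3 mg/kg in 0.5% CMC-Na, with pre-dose baseline blood. Blood was drawn at 1–168 h. […] DPP-4 was read continuously for 5 min at 37 °C with 10 µM Gly-Pro-AMC in 100 mM HEPES pH 7.5 containing 0.1 mg/mL BSA (ex 360/em 460 nm). % activity is the treated rate over each animal's own baseline rate.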

Mus musculus [2] = experiment: Anti-diabetic activity in 6 h-fasted db/db mouse assessed as inhibition of DPP4 in plasma at 10 mg/kg, po administered as single dose pretreated for 60 mins followed by glucose challenge and measured after 120 mins post glucose challenge by OGTT; assay type: functional, organism-based
Mus musculus [3] = experiment: Anti-diabetic activity in 8 hrs-fasted ICR mouse assessed as reduction in blood glucose AUC (0 to 120 mins)at 0.3 mg/kg, po pretreated for 60 mins followed by glucose challenge and measured after 120 mins post glucose challenge by OGTT relative to control; assay type: functional
Summary of the method: (§1)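 Male ICR mice (n = 10/group), fasted 8 h, dosed orally at 0.03, 0.3 or 3 mg/kg in 0.5% CMC-Na 1 h before an oral glucose load of 3 g/kg. Glucometer readings at −60, 0, 15, 30, 60, 90 and 120 min. Glucose AUC0–120 min by the trapezoidal method; one-way ANOVA with Fisher's LSD against vehicle.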

Mus musculus [4] = experiment: Anti-diabetic activity in 8 hrs-fasted ICR mouse assessed as reduction in blood glucose AUC (0 to 120 mins) at 3 mg/kg, po pretre at ed for 60 mins followed by glucose challenge and measured after 120 mins post glucose challenge by OGTT rel at ive to control; assay type: functional; summary of the method: as §1
Mus musculus [5] = experiment: Anti-diabetic activity in 8 hrs-fasted ICR mouse assessed as increase in GLP1 levels at 1 mg/kg, po pretreated for 60 mins followed by glucose challenge and measured 5 to 10 mins post glucose challenge by OGTT relative to control; assay type: functional
Summary of the method: (§2)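 Male ICR mice (n = 10/group), fasted 8 h, dosed orally at 0.3, 1 or 3 mg/kg 1 h before oral glucose at 3 g/kg. Blood was collected at 0, 5 and 10 min into tubes with valine pyrrolidide and EDTA. Active GLP-1[7-36 amide] and insulin measured by kit. Two-way ANOVA with Fisher's LSD against vehicle.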

Mus musculus [6] = experiment: Anti-diabetic activity in 8 hrs-fasted ICR mouse assessed as increase in insulin levels at 1 mg/kg, po pretreated for 60 mins followed by glucose challenge by OGTT; assay type: functional, organism-based; summary of the method: as §2
Mus musculus [7] = experiment: Anti-diabetic activity in db/db mouse assessed as reduction in fasting blood glucose at 10 mg/kg, po dosed once weekly for 8 weeks; assay type: functional; parameters: scale not given: the % may be the effect or the level left
Mus musculus [8] = experiment: Anti-diabetic activity in db/db mouse assessed as increase in glucose tolerance at 10 mg/kg, po dosed once weekly for 8 weeks by OGTT; assay type: functional, organism-based
Mus musculus [9] = experiment: Anti-diabetic activity in db/db mouse assessed as increase in glucose-induced insulin secretion at 10 mg/kg, po dosed once weekly for 8 weeks pretreated for 60 mins followed by glucose challenge and measured after 120 mins post glucose challenge by OGTT relative to control; assay type: functional
Mus musculus [10] = experiment: Anti-diabetic activity in db/db mouse assessed as HbA1c levels at 10 mg/kg, po dosed once weekly for 8 weeks; assay type: functional
Mus musculus [11] = experiment: Anti-diabetic activity in 6 hrs-fasted db/db mouse assessed as reduction in blood glucose AUC (0 to 120 mins) at 10 mg/kg, po pretre at ed for 60 mins followed by glucose challenge and measured after 120 mins post glucose challenge by OGTT rel at ive to control
[12] = Terminal half life in ICR mouse at 2 mg/kg, po by LC-MS-MS analysis; assay type: ADME, organism-based; settings: in vivo, read-out: beta t1/2 (converted)
Summary of the method: (§3)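 Male ICR mice (n = 4/group), fasted 2 h, given a single oral dose of 2 mg/kg. Baseline blood was taken into EDTA, then samples at 1, 2, 4, 6, 8, 24, 48, 72, 96 and 120 h. Plasma was kept at -80 °C and concentrations measured by LC/MS/MS. Parameters came from noncompartmental analysis; values are means.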

[13] = Tmax in ICR mouse at 2 mg/kg, po by LC-MS-MS analysis; assay type: ADME, organism-based; settings: in vivo; summary of the method: as §3
[14] = Cmax in ICR mouse at 2 mg/kg, po by LC-MS-MS analysis; assay type: ADME, organism-based; parameters: dose 2 mg/kg, route oral; settings: in vivo; summary of the method: as §3
Mus musculus [15] = experiment: Initial plasma concentration in ICR mouse at 2 mg/kg, po by LC-MS-MS analysis; assay type: ADME, organism-based; settings: in vivo; summary of the method: as §3
[16] = AUCt in ICR mouse at 2 mg/kg, po by LC-MS-MS analysis; assay type: ADME, organism-based; settings: in vivo; summary of the method: as §3
[17] = AUC (0 to infinity) in ICR mouse at 2 mg/kg, po by LC-MS-MS analysis; assay type: ADME, organism-based; parameters: dose 2 mg/kg, route oral, time infinity; settings: in vivo; summary of the method: as §3
[18] = MRT (0 to infinity) in ICR mouse at 2 mg/kg, po by LC-MS-MS analysis; assay type: ADME, organism-based; settings: in vivo; summary of the method: as §3
[19] = Tmax in Sprague-Dawley rat at 2 mg/kg, po by LC-MS-MS analysis; assay type: ADME, organism-based; settings: in vivo
Rattus norvegicus = experiment: Initial plasma concentration in Sprague-Dawley rat at 2 mg/kg, po by LC-MS-MS analysis; assay type: ADME, organism-based; settings: in vivo
[20] = Cmax in Sprague-Dawley rat at 2 mg/kg, po by LC-MS-MS analysis; assay type: ADME, organism-based; parameters: dose 2 mg/kg, route oral; settings: in vivo
[21] = AUCt in Sprague-Dawley rat at 2 mg/kg, po by LC-MS-MS analysis; assay type: ADME, organism-based; settings: in vivo
[22] = Terminal half life in Sprague-Dawley rat at 1 mg/kg, iv by LC-MS-MS analysis; assay type: ADME, organism-based; settings: in vivo, read-out: beta t1/2 (converted)
[23] = Initial plasma concentration in Sprague-Dawley rat at 1 mg/kg, iv by LC-MS-MS analysis; assay type: ADME, organism-based
[24] = Cmax in Sprague-Dawley rat at 1 mg/kg, iv by LC-MS-MS analysis; assay type: ADME, organism-based; parameters: dose 1 mg/kg, route intravenous; settings: in vivo
[25] = AUCt in Sprague-Dawley rat at 1 mg/kg, iv by LC-MS-MS analysis; assay type: ADME, organism-based; settings: in vivo
[26] = AUC (0 to infinity) in Sprague-Dawley rat at 1 mg/kg, iv by LC-MS-MS analysis; assay type: ADME, organism-based; parameters: dose 1 mg/kg, route intravenous, time infinity; settings: in vivo
[27] = Clearance in Sprague-Dawley rat at 1 mg/kg, iv by LC-MS-MS analysis; assay type: ADME, organism-based; settings: in vivo
[28] = MRT (0 to infinity) in Sprague-Dawley rat at 1 mg/kg, iv by LC-MS-MS analysis; assay type: ADME, organism-based; settings: in vivo
[29] = Volume of distribution at steady state in Sprague-Dawley rat at 1 mg/kg, iv by LC-MS-MS analysis; assay type: ADME, organism-based; settings: in vivo, read-out: Vdss
[30] = Plasma concentration in Sprague-Dawley rat at 2 mg/kg, po by LC-MS-MS analysis; assay type: ADME, organism-based; settings: in vivo
[31] = Plasma concentration in Sprague-Dawley rat at 2 mg/kg, po after 24 hrs by LC-MS-MS analysis; assay type: ADME, organism-based; settings: in vivo
[32] = Oral bioavailability in Sprague-Dawley rat at 2 mg/kg after 24 hrs by LC-MS-MS analysis; assay type: ADME, organism-based; settings: in vivo
Mus musculus [33] = experiment: Anti-diabetic activity in 8 hrs-fasted ICR mouse assessed as increase in insulin levels at 3 mg/kg, po pretreated for 60 mins followed by glucose challenge by OGTT; assay type: functional, organism-based; summary of the method: as §2
Mus musculus [34] = experiment: Anti-diabetic activity in db/db mouse assessed as reduction in fasting blood glucose at 3 mg/kg, po dosed once weekly for 8 weeks; assay type: functional; parameters: scale not given: the % may be the effect or the level left
[35] = Toxicity in db/db mouse assessed as induction of abnormal weight gain at 3 to 10 mg/kg, po dosed once weekly for 8 weeks; assay type: organism-based; settings: in vivo, 1344 h
[36] = molecular target: Voltage-gated inwardly rectifying potassium channel KCNH2 (Homo sapiens, UniProt Q12809); experiment: Inhibition of human ERG by patch clamp assay
[37] = Toxicity in ICR mouse assessed at 300 mg/kg, po administered as single dose; assay type: organism-based; settings: in vivo
Summary of the method: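 ICR mice given a single oral dose of 300 mg/kg to assess acute toxicity.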

[38] = Toxicity in ICR mouse assessed as effect on clinical signs at 30 mg/kg, po administered once daily for 14 consecutive days; assay type: organism-based; settings: in vivo
Summary of the method: (§4)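 ICR mice dosed orally at 30 mg/kg once daily for 14 consecutive days. Endpoints were clinical signs, body weight, organ index, blood parameters and serum biochemistry, each compared with a control group.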

[39] = Toxicity in ICR mouse assessed as effect on body weight at 30 mg/kg, po administered once daily for 14 consecutive days; assay type: organism-based; settings: in vivo; summary of the method: as §4
[40] = Toxicity in ICR mouse assessed as effect on organ index at 30 mg/kg, po administered once daily for 14 consecutive days; assay type: organism-based; settings: in vivo; summary of the method: as §4
[41] = Toxicity in ICR mouse assessed as effect on blood parameter at 30 mg/kg, po administered once daily for 14 consecutive days; assay type: organism-based; settings: in vivo; summary of the method: as §4
[42] = Toxicity in db/db mouse assessed as induction of distress signs at 3 to 10 mg/kg, po dosed once weekly for 8 weeks; assay type: organism-based; settings: in vivo, 1344 h
[43] = Toxicity in db/db mouse assessed as induction of discomfort signs at 3 to 10 mg/kg, po dosed once weekly for 8 weeks; assay type: organism-based; settings: in vivo, 1344 h
[44] = Toxicity in ICR mouse assessed as effect on serum biochemical parameters at 30 mg/kg, po administered once daily for 14 consecutive days; assay type: organism-based; settings: in vivo; summary of the method: as §4
Mus musculus [45] = experiment: Anti-diabetic activity in mouse assessed as inhibition of DPP4 in plasma at 3 mg/kg, po administered as single dose pretreated for 60 mins followed by glucose challenge and measured over 168 hrs post dose

Sequence of Voltage-gated inwardly rectifying potassium channel KCNH2 (Q12809 whole entry): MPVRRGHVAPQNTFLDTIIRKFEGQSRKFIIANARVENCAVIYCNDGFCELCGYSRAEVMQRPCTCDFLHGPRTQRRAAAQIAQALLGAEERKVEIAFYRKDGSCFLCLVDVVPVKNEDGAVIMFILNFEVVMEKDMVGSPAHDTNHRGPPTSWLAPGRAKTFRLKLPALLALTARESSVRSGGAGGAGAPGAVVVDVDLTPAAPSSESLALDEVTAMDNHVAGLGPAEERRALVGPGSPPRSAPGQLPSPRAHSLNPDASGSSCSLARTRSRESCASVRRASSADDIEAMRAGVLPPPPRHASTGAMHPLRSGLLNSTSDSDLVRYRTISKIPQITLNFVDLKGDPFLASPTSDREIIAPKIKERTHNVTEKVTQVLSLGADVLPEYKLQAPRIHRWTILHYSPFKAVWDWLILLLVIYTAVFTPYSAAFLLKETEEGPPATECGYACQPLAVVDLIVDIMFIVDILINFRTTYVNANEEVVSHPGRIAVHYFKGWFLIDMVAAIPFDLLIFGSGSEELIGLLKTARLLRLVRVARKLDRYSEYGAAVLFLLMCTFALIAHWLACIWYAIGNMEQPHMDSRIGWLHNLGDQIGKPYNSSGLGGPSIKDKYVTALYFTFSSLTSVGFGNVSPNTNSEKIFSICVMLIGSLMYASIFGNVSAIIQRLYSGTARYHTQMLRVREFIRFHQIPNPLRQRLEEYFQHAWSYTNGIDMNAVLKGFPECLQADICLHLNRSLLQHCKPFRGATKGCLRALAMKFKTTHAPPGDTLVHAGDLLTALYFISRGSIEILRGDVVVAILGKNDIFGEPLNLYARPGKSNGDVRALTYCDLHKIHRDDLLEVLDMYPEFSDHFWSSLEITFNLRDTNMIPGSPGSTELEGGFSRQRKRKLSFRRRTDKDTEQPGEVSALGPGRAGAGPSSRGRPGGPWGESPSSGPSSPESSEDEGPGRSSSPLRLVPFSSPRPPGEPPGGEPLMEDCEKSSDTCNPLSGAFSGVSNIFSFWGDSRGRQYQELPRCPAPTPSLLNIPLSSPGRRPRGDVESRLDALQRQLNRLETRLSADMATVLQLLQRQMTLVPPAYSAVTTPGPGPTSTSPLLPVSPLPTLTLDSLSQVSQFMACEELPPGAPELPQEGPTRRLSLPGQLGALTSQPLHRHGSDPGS

CS(=O)(=O)n1cc2c(n1)CN([C@H]1CO[C@H](c3cc(F)ccc3F)[C@@H](N)C1)C2 [OMARIGLIPTIN]
inhibition (Mus musculus [1]): Active | inhibition (Mus musculus [2]): Active | inhibition in vivo at 0.3 mg/kg (Mus musculus [3]): 14.6% | inhibition in vivo at 3 mg/kg (Mus musculus [4]): 22.1% | fold change (FC) (Mus musculus [5]): 1.6 - 1.7 | Activity (Mus musculus [6]): Active | Activity (Mus musculus [7]): 26.6% | Activity (Mus musculus [8]): Active | fold change (FC) (Mus musculus [9]): 1.8 | Activity (Mus musculus [10]): Active | inhibition in vivo at 10 mg/kg (Mus musculus [11]): 8.3%

Cn1c(=O)cc(N2CCC[C@@H](N)C2)n(Cc2cc(F)ccc2C#N)c1=O [TRELAGLIPTIN]
inhibition (Mus musculus [2]): Active | Activity (Mus musculus [7]): 16.8% | Activity (Mus musculus [8]): Active | fold change (FC) (Mus musculus [9]): 1.7 | Activity (Mus musculus [10]): Active | inhibition in vivo at 10 mg/kg (Mus musculus [11]): 19.3%

COc1cc2c3c(ccc2cc1C#N)O[C@H](c1cc(F)c(F)cc1F)[C@@H](N)C3
half-life [12]: 25.3 h | Tmax [13]: 10.2 h | Cmax [14]: 1.77 µg/mL | C0 (Mus musculus [15]): 1.77337 µg/mL | AUC(0-t) [16]: 82 µg·h/mL | AUC(0-inf) [17]: 85.6 µg·h/mL | MRT inf [18]: 40.7 h | Tmax [19]: 6.67 h | C0 (Rattus norvegicus): 1.38747 µg/mL | Cmax [20]: 1.39 µg/mL | AUC(0-t) [21]: 23.2 µg·h/mL | half-life [22]: 11.9 h | C0 [23]: 2.01 µg/mL | Cmax [24]: 2.01 µg/mL | AUC(0-t) [25]: 11.8 µg·h/mL | AUC(0-inf) [26]: 15.4 µg·h/mL | clearance [27]: 0.066 L/h/kg | MRT inf [28]: 15.9 h | Vd [29]: 2.07 L/kg | Drug uptake [30]: Active | Drug uptake [31]: Active | bioavailability [32]: 98.5% | inhibition in vivo at 3 mg/kg (Mus musculus [1]; 168 h): ≤ 80% | inhibition in vivo at 0.3 mg/kg (Mus musculus [3]): 16.4% | inhibition in vivo at 3 mg/kg (Mus musculus [4]): 27.2% | Activity (Mus musculus [33]): Active | Activity (Mus musculus [34]): 24.7% | Activity (Mus musculus [7]): 33.1% | Activity (Mus musculus [8]): Active | Activity (Mus musculus [10]): 3.56% | Activity [35]: Non-Toxic | IC50 [36]: > 40 µM | Activity [37]: Non-Toxic | Activity [38]: Non-Toxic | Activity [39]: Non-Toxic | Activity [40]: Non-Toxic | Activity [41]: Non-Toxic | Activity [42]: Non-Toxic | Activity [43]: Non-Toxic | Activity [44]: Non-Toxic | inhibition in vivo at 3 mg/kg (Mus musculus [45]): > 80% | inhibition in vivo at 10 mg/kg (Mus musculus [11]): 18.3%

Source: ChEMBL document CHEMBL4480397, “Discovery of a Natural-Product-Derived Preclinical Candidate for Once-Weekly Treatment of Type 2 Diabetes” (J Med Chem, 2019)
